Test results from ChEMBL document CHEMBL1122244, “Synthesis and monoamine oxidase inhibitory activities of alpha-allenic amines in vivo and in vitro. Different activities of two enantiomeric allenes” (J Med Chem, 1983).

Key:
[1] = target: T1, Monoamine oxidase (Rattus norvegicus, UniProt P19643+P21396); assay: In vitro inhibition of Monoamine oxidase at rat hyphalamic mitochondrial PEA by displacing 2.5 uM of [14C]PEA.; format: protein assay
T1 sequence (P19643 whole entry): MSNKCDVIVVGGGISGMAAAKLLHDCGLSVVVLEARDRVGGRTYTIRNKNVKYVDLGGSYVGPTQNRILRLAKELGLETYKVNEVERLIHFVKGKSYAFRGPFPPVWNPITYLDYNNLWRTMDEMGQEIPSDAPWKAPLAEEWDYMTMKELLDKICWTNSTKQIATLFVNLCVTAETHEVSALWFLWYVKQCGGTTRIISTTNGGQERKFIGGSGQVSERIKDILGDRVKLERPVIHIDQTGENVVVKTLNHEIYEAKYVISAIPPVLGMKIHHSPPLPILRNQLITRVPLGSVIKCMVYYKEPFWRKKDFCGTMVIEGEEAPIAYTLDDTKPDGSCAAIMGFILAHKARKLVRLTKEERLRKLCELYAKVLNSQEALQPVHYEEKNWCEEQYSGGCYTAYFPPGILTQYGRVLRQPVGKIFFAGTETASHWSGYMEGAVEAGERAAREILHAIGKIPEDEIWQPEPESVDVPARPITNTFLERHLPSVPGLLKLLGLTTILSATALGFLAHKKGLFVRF
T1 sequence (P21396 whole entry): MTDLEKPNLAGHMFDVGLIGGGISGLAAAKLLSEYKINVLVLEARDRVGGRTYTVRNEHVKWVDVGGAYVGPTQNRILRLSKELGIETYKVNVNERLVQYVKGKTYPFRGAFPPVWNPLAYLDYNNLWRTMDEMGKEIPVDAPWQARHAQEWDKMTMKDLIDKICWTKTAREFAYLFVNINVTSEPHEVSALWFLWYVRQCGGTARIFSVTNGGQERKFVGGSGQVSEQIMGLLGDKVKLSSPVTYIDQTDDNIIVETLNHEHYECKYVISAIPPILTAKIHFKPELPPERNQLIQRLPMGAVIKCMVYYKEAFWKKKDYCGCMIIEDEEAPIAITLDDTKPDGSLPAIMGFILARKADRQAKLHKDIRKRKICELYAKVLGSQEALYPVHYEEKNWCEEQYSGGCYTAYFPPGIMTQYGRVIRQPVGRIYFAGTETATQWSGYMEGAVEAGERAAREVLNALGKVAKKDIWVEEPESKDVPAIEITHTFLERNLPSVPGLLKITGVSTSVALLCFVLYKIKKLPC

[2] = target: T1, Monoamine oxidase; assay: In vitro inhibition of Monoamine oxidase at rat hyphalamic mitochondrial 5-HT by displacing 2.5 uM of [14C]5-HT.; format: protein assay
[3] = target: T2, Monoamine oxidase (Mus musculus, UniProt Q8BW75+Q64133); assay: Inhibitory activity of Monoamine oxidase at mouse forebrain homogenate by displacing [14C]5-HT; format: tissue-based
T2 sequence (Q8BW75 whole entry): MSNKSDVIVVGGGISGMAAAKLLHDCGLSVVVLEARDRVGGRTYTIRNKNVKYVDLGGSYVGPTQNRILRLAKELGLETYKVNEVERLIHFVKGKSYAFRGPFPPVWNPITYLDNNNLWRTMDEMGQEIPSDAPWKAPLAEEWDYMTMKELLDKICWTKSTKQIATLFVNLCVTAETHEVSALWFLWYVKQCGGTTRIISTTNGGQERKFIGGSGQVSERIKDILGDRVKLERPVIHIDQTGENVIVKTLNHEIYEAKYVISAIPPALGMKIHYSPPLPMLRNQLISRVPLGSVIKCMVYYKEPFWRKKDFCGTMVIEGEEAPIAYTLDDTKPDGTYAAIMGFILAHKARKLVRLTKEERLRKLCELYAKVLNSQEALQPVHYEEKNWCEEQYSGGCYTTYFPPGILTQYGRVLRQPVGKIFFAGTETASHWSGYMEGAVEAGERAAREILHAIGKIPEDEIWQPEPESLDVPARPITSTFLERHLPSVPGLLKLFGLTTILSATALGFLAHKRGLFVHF
T2 sequence (Q64133 whole entry): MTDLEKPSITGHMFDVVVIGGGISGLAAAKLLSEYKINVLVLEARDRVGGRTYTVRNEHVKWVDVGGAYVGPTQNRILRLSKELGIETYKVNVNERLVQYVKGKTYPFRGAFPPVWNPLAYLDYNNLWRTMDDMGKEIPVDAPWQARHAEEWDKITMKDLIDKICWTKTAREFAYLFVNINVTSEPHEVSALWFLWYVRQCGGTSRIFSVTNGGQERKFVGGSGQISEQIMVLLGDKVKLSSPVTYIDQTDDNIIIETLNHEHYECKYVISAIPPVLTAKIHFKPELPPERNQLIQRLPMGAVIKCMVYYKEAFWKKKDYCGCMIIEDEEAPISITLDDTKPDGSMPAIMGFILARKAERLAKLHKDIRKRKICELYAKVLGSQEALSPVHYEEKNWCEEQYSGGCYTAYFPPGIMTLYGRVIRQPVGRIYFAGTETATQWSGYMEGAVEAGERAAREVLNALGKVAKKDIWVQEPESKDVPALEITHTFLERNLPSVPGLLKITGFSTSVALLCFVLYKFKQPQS
Outline: (§1)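 Male NMRI mice (18–22 g) dosed ip (0.2 mL/20 g) and killed 1 h later, five per dose. Forebrain was homogenized in 10 vol ice-cold 0.1 M sodium phosphate, pH 7.4, and incubated 10 min at 37 °C with 10 μM [14C]PEA plus 10 μM [3H]5-HT. Acid metabolites were extracted into ethyl acetate and 3H/14C counted in separate channels.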

[4] = target: T2, Monoamine oxidase; assay: Inhibitory activity of Monoamine oxidase at mouse forebrain homogenate by displacing [14C]PEA; format: tissue-based; outline: as §1
[5] = system: Mus musculus; assay: Lowest dose potentiating the awakening effect of phenethylamine (10 mg/kg, subcutaneous) in mice pretreated with reserpine; format: functional
Outline: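 Mice were pretreated with reserpine 5 mg/kg sc 18 h beforehand. Test compound was given ip 1 h before PEA hydrochloride 10 mg/kg sc.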

[6] = system: Mus musculus; assay: Compound was injected ip 1 hr prior to 90 mg/kg iv of […] evaluation of head twitches in mice; format: functional
Outline: (§2)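 Test compound given ip 1 h before iv dl-5-HTP, 90 mg/kg, in mice. The 5-HTP syndrome was scored per Ross et al. for head twitches, tremor and abduction. Values are ED50 in μmol/kg ip.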

[7] = system: Mus musculus; assay: Compound was injected ip 1 hr prior to 90 mg/kg iv of […] evaluation of tremor in mice; format: functional; outline: as §2
[8] = system: Mus musculus; assay: Compound was injected ip 1 hr prior to 90 mg/kg iv of […] evaluation of abduction in mice; format: functional; outline: as §2
[9] = system: Mus musculus; assay: Lowest dose potentiating the awakening effect of phenethylamine (10 mg/kg, subcutaneous) in mice pretreated with reserpine
[10] = target: T2, Monoamine oxidase; assay: Inhibitory activity of Monoamine oxidase at mouse forebrain homogenate by displacing [14C]5-HT (serotonin); format: tissue-based; settings: in the assay text read “[3H]5-HT” for “[14C]5-HT”; outline: as §1
[11] = target: T2, Monoamine oxidase; assay: Inhibitory activity of Monoamine oxidase at mouse forebrain homogenate by displacing [14C]PEA (phenethylamine); format: tissue-based; outline: as §1

Row | Structure (SMILES) | IC50 [1] | IC50 [2] | ED50 [3] | ED50 [4] | Potentiation [5] | ED50 [6] | ED50 [7] | ED50 [8] | Potentiation [9] | ED50 [10] | ED50 [11]
1 | C=C=C(CN)Cc1ccc(C)cc1 | 0.36 µM | 1.1 µM | > 38 µM/kg | 23 µM/kg | >38 µM/kg | – | – | – | – | – | –
2 | C=C=CCN(C)C(C)Cc1ccccc1 (centres undefined) | 4.7 µM | 0.8 µM | > 69 µM/kg | 52 µM/kg | 34 µM/kg | – | – | – | – | – | –
3 | C=C=CCNCc1ccccc1 | 0.15 µM | 1.8 µM | > 51 µM/kg | 6 µM/kg | 26 µM/kg | – | – | – | – | – | –
4 | CC=C=CCN(C)Cc1ccccc1 | 15 µM | 29 µM | > 72 µM/kg | 36 µM/kg | – | – | – | – | – | – | –
5 | C=C=CCN(C)CCCOc1ccc(Cl)cc1Cl | 4.6 µM | 0.004 µM | 6 µM/kg | 33 µM/kg | 60 µM/kg | 1.7 µmol/kg | 5.1 µmol/kg | 5.4 µmol/kg | – | – | –
6 | C=C=CCN(C)C1CCc2ccccc21 (centres undefined) | 0.36 µM | 1.8 µM | 35 µM/kg | 1.7 µM/kg | 9 µM/kg | – | – | – | – | – | –
7 | C=C=CCN1CCc2ccccc2C1 | 4.3 µM | 7 µM | > 90 µM/kg | > 90 µM/kg | >90 µM/kg | – | – | – | – | – | –
8 | C=C=CCN(C)Cc1ccccc1 | 0.17 µM | 8.2 µM | > 48 µM/kg | 17 µM/kg | – | – | – | – | – | – | –
9 | C=C=C(CN)c1ccccc1 | 0.24 µM | 7.2 µM | > 39 µM/kg | 8 µM/kg | >79 µM/kg | – | – | – | – | – | –
10 | C=C=C(CN)Cc1ccccc1 | 0.14 µM | 20 µM | > 26 µM/kg | 12 µM/kg | 51 µM/kg | – | – | – | – | – | –
11 | C=C=C(CN)Cc1ccc(Cl)cc1 | 0.04 µM | 0.26 µM | 18 µM/kg | 7 µM/kg | 35 µM/kg | – | – | – | – | – | –
12 | C=C=C(Cc1ccccc1)CN(C)C | > 100 µM | 25 µM | > 72 µM/kg | 54 µM/kg | > 72 µM/kg | – | – | – | – | – | –
13 | C=C=C(CN)Cc1ccc(OC)cc1 | 0.58 µM | 0.7 µM | 39 µM/kg | 16 µM/kg | 36 µM/kg | – | – | – | – | – | –
14 | C=C=CC(C)N(C)Cc1ccccc1 (centres undefined) | > 100 µM | 43 µM | – | – | – | – | – | – | – | – | –
15 | C=C=C(CNC)Cc1ccccc1 | 0.44 µM | 6.2 µM | > 38 µM/kg | 11 µM/kg | 76 µM/kg | – | – | – | – | – | –
16 | CC=C=CCN(C)Cc1ccccc1.O=C(O)C(=O)O (stereo in doubt; (R)(-)2) | 2.3 µM | 17 µM | > 36 µM/kg | 20 µM/kg | 72 µM/kg | – | – | – | – | – | –
17 | CC=C=CCN(C)Cc1ccccc1.O=C(O)C(=O)O (stereo in doubt; (S)(+)2) | 50 µM | 51 µM | > 72 µM/kg | 54 µM/kg | >72 µM/kg | – | – | – | – | – | –
18 | C#CCN(C)CCCOc1ccc(Cl)cc1Cl [CLORGILINE] | – | – | – | – | – | – | – | – | >65 µM/kg | 2.6 µM/kg | > 65 µM/kg
19 | C#CCN(C)[C@H](C)Cc1ccccc1 [SELEGILINE] | – | – | > 89 µM/kg | 2 µM/kg | 5 µM/kg | – | – | – | – | – | –
